Active and inactive are the calls of the source. The rule behind the calls is not given here.
What was measured:
PBMC [1] = assay: Immunostimulatory activity against human PBMC assessed as IL-8 production at 22 uM after 72 hrs; assay type: functional, cell-based
Procedure, shortened: (§1)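 Unstimulated PBMCs and PHA-blasts from three donors, in three independent experiments, cultured with test compound at 20 μg/ml (21 or 22 μM). Supernatants collected after 72 h. The cytokine profile was read on a Bio-Plex 27-plex human cytokine bead immunoassay, using beads coupled to cytokine-specific monoclonal antibodies and run per the kit instructions.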

PBMC [2] = assay: Immunostimulatory activity against human PBMC assessed as MIP-1alpha production at 22 uM after 72 hrs; assay type: functional, cell-based; procedure, shortened: as §1
[3] = tested on: Human immunodeficiency virus 1; assay: Antiviral activity against R5 tropic HIV-1 clade A/E isolate ID12 infected in human PBMC assessed as inhibition of viral replication after 12 days by ELISA; details: Human immunodeficiency virus 1, clade A/E isolate ID12, 12 days
PBMC [4] = assay: Immunostimulatory activity against human PBMC assessed as G-CSF production at 21 uM after 72 hrs; assay type: functional, cell-based
Procedure, shortened: (§2)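 PBMCs and PHA blasts from three donors (three independent experiments) cultured with 21 μM compound; supernatants collected at 72 h; cytokines quantified with the Bio-Plex human 27-plex bead immunoassay.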

[5] = tested on: Human immunodeficiency virus 1; assay: Antiviral activity against R5 tropic HIV-1 clade B isolate US2 infected in human PBMC assessed as inhibition of viral replication […] by ELISA; assay type: functional, organism-based; details: Human immunodeficiency virus 1, clade B isolate US2
Procedure, shortened: (§3)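 PBMCs from healthy donors were stimulated with PHA (2 μg/ml) for 3 days, then seeded at 0.5 × 10^6 cells/well in RPMI 1640 with 10% FCS, IL-2 (25 U/ml) and compound. Virus was added at a final 250 pg p24/ml. Supernatant was taken at day 12 for p24 antigen ELISA.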

[6] = tested on: Human immunodeficiency virus 1; assay: Binding affinity to HIV-1 3B gp120 after 6 mins by SPR analysis at pH 4
[7] = Cytotoxicity against human C8166 cells after 3 to 4 days; assay type: cell-based
Procedure, shortened: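 Cells seeded at 20,000–75,000 per well with compound dilutions, incubated 3–4 days at 37°C, and counted on a Coulter particle counter; CC50 is the concentration inhibiting proliferation by 50%.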

[8] = Antiviral activity against SIV mac251 infected in human MT4 cells assessed as inhibition of virus-induced cytopathicity after 7 days by trypan blue staining; assay type: functional, cell-based, Simian immunodeficiency virus - mac; details: Simian immunodeficiency virus, 251, MT4, 168 h
Procedure, shortened: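 MT-4 cells (5 × 10^5/ml) infected with SIV at 100 CCID50/ml, mixed 1:1 with compound dilutions, incubated at 37°C; viable cells in infected and mock-infected cultures counted by trypan blue; EC50 and CC50 are concentrations reducing viable cell number by 50% in each.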

PBMC [9] = assay: Immunostimulatory activity against human PBMC assessed as suppression of IL-13 production at 22 uM after 72 hrs; assay type: functional; procedure, shortened: as §1
[10] = tested on: Human immunodeficiency virus 1; assay: Ratio of EC90 to EC50 for R5 tropic HIV-1 clade A/E isolate ID12 infected in human PBMC; assay type: functional
PBMC [11] = assay: Immunostimulatory activity against human PBMC assessed as eotoxin production at 22 uM after 72 hrs; assay type: functional, cell-based
Procedure, shortened: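 In three independent experiments, PBMCs and PHA-blasts from three donors were cultured with compound for 72 h. Supernatants were analysed with a bead-based 27-plex human cytokine immunoassay covering interleukins, chemokines, growth factors, IFN-γ and TNF-α.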

[12] = tested on: Human immunodeficiency virus 2; assay: Antiviral activity against HIV-2 ROD infected in human CEM cells assessed as inhibition of virus-induced cytopathicity after 3 to 4 days by microscopic analysis; assay type: functional, organism-based; details: Human immunodeficiency virus 2, ISOLATE ROD, CCRF-CEM
Procedure, shortened: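 CEM cells (5 × 10^5/ml) infected at 100 CCID50/ml, mixed 1:1 with compound dilutions, incubated 3–4 days at 37°C; giant cells counted microscopically against untreated infected controls; EC50 is the concentration preventing syncytium formation by 50%.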

[13] = Antiviral activity against SIV mac251 infected in human Raji cells expressing DC-SIGN gene assessed as inhibition of virus capture by Raji cells after 60 mins by ELISA; assay type: functional, cell-based, Simian immunodeficiency virus - mac; details: Simian immunodeficiency virus, 251, Raji, 1 h
PBMC [14] = assay: Immunostimulatory activity against human PBMC assessed as IL1-beta production at 21 uM after 72 hrs; assay type: functional, cell-based; procedure, shortened: as §1
[15] = Antiviral activity against SIV mac251 infected in human HUT78 cells assessed as prevention of syncytium formation between persistently SIV mac251-infected HUT-78 cells and uninfected CEM cells after 3 to 4 days by ELISA; assay type: functional, cell-based, Simian immunodeficiency virus - mac; details: Simian immunodeficiency virus, 251, CCRF-CEM
[16] = Cytotoxicity against mouse L1210 cells after 3 to 4 days; assay type: cell-based
PBMC [17] = assay: Immunostimulatory activity against human PBMC assessed as IL-2 production at 22 uM after 72 hrs; assay type: functional, cell-based; procedure, shortened: as §1
PBMC [18] = assay: Immunostimulatory activity against human PBMC assessed as IL-9 production at 21 uM after 72 hrs; assay type: functional, cell-based; procedure, shortened: as §1
PBMC [19] = assay: Immunostimulatory activity against human PBMC assessed as IL-15 production at 21 uM after 72 hrs; assay type: functional, cell-based; procedure, shortened: as §1
PBMC [20] = assay: Immunostimulatory activity against human PBMC assessed as IL-4 production at 21 uM after 72 hrs; assay type: functional, cell-based; procedure, shortened: as §1
[21] = tested on: Human immunodeficiency virus 1; assay: Antiviral activity against compound pretreated HIV-1 3B isolate 42 harboring gp120 mutant infected in human CEM cells assessed as inhibition of virus-induced cytopathicity after 3 to 4 days by microscopic analysis; assay type: functional, organism-based; details: Human immunodeficiency virus 1, 3B isolate 42, CCRF-CEM
Procedure, shortened: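 CEM or C8166 cells at 5 × 10^5/ml infected with HIV-1 at 100 CCID50 per ml, then mixed 1:1 with compound dilutions and held at 37°C for 3–4 days. Giant cells were counted microscopically at ×100 against untreated infected cultures. EC50 is the concentration cutting syncytium formation by 50%.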

PBMC [22] = assay: Immunostimulatory activity against human PBMC assessed as suppression of IL-9 production at 21 uM after 72 hrs; assay type: functional; procedure, shortened: as §1
[23] = Cytotoxicity against human CEM cells after 7 days by trypan blue staining; assay type: cell-based, CCRF-CEM
PBMC [24] = assay: Immunostimulatory activity against human PBMC assessed as IL-10 production at 21 uM after 72 hrs; assay type: functional, cell-based; procedure, shortened: as §2
[25] = tested on: Human immunodeficiency virus 1; assay: Ratio of EC90 to EC50 for R5 tropic HIV-1 clade C isolate ETH2220 infected in human PBMC; assay type: functional
Procedure, shortened: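 PBMCs from healthy donors were PHA-stimulated (2 μg/ml, 3 days, 37°C), then seeded at 0.5 × 10^6 per well with compound dilutions in RPMI 1640 with 10% FCS and IL-2 (25 U/ml). Virus was added at 250 pg p24 or p27/ml final. On day 12, supernatant HIV-1 p24 or HIV-2 p27 was measured by ELISA, giving EC50 and EC90.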

[26] = Antiviral activity against SIV mac251 infected in human Raji cells expressing DC-SIGN gene assessed as prevention of syncytium formation between persistently […]-infected Raji cells and uninfected human C8166 cells after 60 mins by ELISA; assay type: functional, cell-based, Simian immunodeficiency virus - mac; details: Simian immunodeficiency virus, 251, Raji, 1 h
[27] = tested on: Human immunodeficiency virus 1; assay: Antiviral activity against X4 tropic HIV-1 group O isolate BCF06 infected in human PBMC assessed as inhibition of viral replication […] by ELISA; assay type: functional, organism-based; details: Human immunodeficiency virus 1, group O isolate BCF06; procedure, shortened: as §3

## CN[C@@H]1[C@H](O[C@@H]2OC[C@@H](O)[C@H](O)[C@H]2O)[C@@H](O)[C@H](O[C@H]2c3cc(C)c(C(=O)N[C@H](C)C(=O)O)c(O)c3-c3c(cc4c(c3O)C(=O)c3cc(OC)cc(O)c3C4=O)[C@@H]2O)O[C@@H]1C [PRADIMICIN A]
PBMC [1]
  Activity: inactive
PBMC [2]
  Activity: inactive
[3]
  EC50: 4.7 µM
PBMC [4]
  Activity: inactive
[5]
  EC50: 6 µM
[6]
  Activity: Active
[7]
  CC50: > 50 µM
[8]
  EC50: 5 µM
PBMC [9]
  fold change (FC): 2
[10]
  Ratio: 2
PBMC [11]
  Activity: inactive
[12]
  EC50: 5.2 µM
[13]
  IC50: 16 µM
PBMC [14]
  Activity: inactive
[15]
  EC50: 4.3 µM
[16]
  CC50: > 50 µM
PBMC [17]
  Activity: inactive
PBMC [18]
  Activity: inactive
PBMC [19]
  Activity: inactive
PBMC [20]
  Activity: inactive
[21]
  EC50: > 50 µM
PBMC [22]
  fold change (FC): 2
[23]
  CC50 at 168 h: > 100 µM
PBMC [24]
  Activity: inactive
[25]
  Ratio: 2
[26]
  IC50: 16 µM
[27]
  EC50: 1.6 µM

## CN[C@@H]1[C@H](O[C@@H]2O[C@H](CO)[C@@H](O)[C@H](OS(=O)(=O)O)[C@H]2O)[C@@H](O)[C@H](O[C@H]2c3cc(C)c(C(=O)N[C@H](C)C(=O)O)c(O)c3-c3c(cc4c(c3O)C(=O)c3cc(OC)cc(O)c3C4=O)[C@@H]2O)O[C@@H]1C [PRADIMICIN S]
PBMC [1]
  Activity: inactive
PBMC [2]
  Activity: inactive
[3]
  EC50: 15 µM
PBMC [4]
  Activity: inactive
[5]
  EC50: 11 µM
[6]
  Activity: Active
[7]
  CC50: > 230 µM
[8]
  EC50: 8.1 µM
PBMC [9]
  fold change (FC): 2
[10]
  Ratio: 2
PBMC [11]
  Activity: inactive
[12]
  EC50: 9.6 µM
[13]
  IC50: 16 µM
PBMC [14]
  Activity: inactive
[15]
  EC50: 12 µM
[16]
  CC50: > 230 µM
PBMC [17]
  Activity: inactive
PBMC [18]
  Activity: inactive
PBMC [19]
  Activity: inactive
PBMC [20]
  Activity: inactive
[21]
  EC50: > 50 µM
PBMC [22]
  fold change (FC): 2
[23]
  CC50 at 168 h: > 100 µM
PBMC [24]
  Activity: inactive
[25]
  Ratio: 2
[26]
  IC50: 16 µM
[27]
  EC50: 4.4 µM
